Published values from different studies.
Target: Serine/threonine-protein kinase NIM1 (NIM1K, Homo sapiens, UniProt Q8IY84)

Compound | read-out | technique | tested at | remaining binding [%]
CO[C@@H](C)c1c(Nc2ccc([C@H](N(C)C(=O)C3CCS(=O)(=O)CC3)C(F)(F)F)cc2)cnc2cc(Cl)nn12 | cell-free assay | competition with immobilised ligand | 1 µM | 79
CN(c1nccc(-c2cnn3ncccc23)n1)C1CC1 | binding |  | 1 µM | 100
CNC(=O)[C@@H]1CC[C@@H](n2c(-c3ccc4cnccc4c3)nc3ccc(C(=O)NCc4cccc(C(N)=O)c4)cc32)C1 | binding | competition with immobilised ligand | 1 µM | 100
COc1ncc2cc3ccccc3nc2c1C#N | cell-free assay | competition with immobilised ligand | 5 µM | 89
O=C(c1ccc(Nc2ncc(Cl)c(-c3cc4ccccc4s3)n2)cc1)N1CCC(N2CCCC2)CC1 | binding | competition with immobilised ligand | 1 µM | 20
CS(=O)(=O)N1CCCC(NC(=O)[C@H](CCC2CCCCC2)NC(=O)c2ccc(CNC(=O)c3cnc4ccccn34)cc2)C1 (stereo partly shown) | cell-free assay | competition with immobilised ligand | 0.1 µM | 64
CN(C)c1ncc(F)c(-c2cnn3ncccc23)n1 | binding |  | 1 µM | 69
O=C(Nc1cccnn1)N1CCC(=Cc2cccc(Oc3ccc(C(F)(F)F)cn3)c2)CC1 | cell-free assay | competition with immobilised ligand | 1 µM | 100
N[C@@H]1CCN(c2nccc(-c3cnn4ncccc34)n2)C1 | binding |  | 1 µM | 79
CCC(=O)N[C@H]1CC[C@@H](C(=O)N(C)c2ccc(-c3nc4ccccc4o3)cc2)C1 | cell-free assay | competition with immobilised ligand | 1 µM | 88
Nc1ncc2c(n1)-c1c([nH]c3ccc(C#CC4CC4)cc13)CCCC2 | binding | competition with immobilised ligand | 1 µM | 61
CS(=O)(=O)NCC[C@H](NC(=O)c1cncc2c1cnn2-c1ccc(F)cc1)c1ccnc(S(C)(=O)=O)c1 | cell-free assay | competition with immobilised ligand | 1 µM | 100
C=CC(=O)N1CCC(C(=O)NCC(=O)N2CCN(c3nc(-c4cnc(N)nc4C(F)F)nc(N4CCOCC4)n3)CC2)CC1 | binding | competition with immobilised ligand | 1 µM | 100
O=C(NCCCN1CCOCC1)c1ccc(Nc2ncc(Cl)c(-c3ccc(Cl)s3)n2)cc1 | binding | competition with immobilised ligand | 1 µM | 20
Cc1nc(C2CCN(C(=O)c3ccc(OC(F)(F)F)cc3N)CC2)c2ncc(N3CCN(C)CC3)cc2n1 | cell-free assay | competition with immobilised ligand | 1 µM | 89
c1cnn2ncc(-c3ccnc(N4CCC45COC5)n3)c2c1 | binding |  | 1 µM | 61
O=C(Nc1c[nH]nc1C(=O)NC1CCNCC1)c1cc(F)cc(F)c1 | binding | competition with immobilised ligand | 1 µM | 100
COc1ccnn2ncc(-c3ccnc(N(C)C)n3)c12 | binding |  | 1 µM | 100
Cc1cnc(Nc2ccc(C(=O)N3CCC(N4CCCC4)CC3)cc2)nc1-c1cc2ccccc2s1 | binding | competition with immobilised ligand | 1 µM | 22
COc1cnc(Nc2cccc(S(N)(=O)=O)c2)nc1N1CCN(c2ccccc2)C(=O)C1 | binding | competition with immobilised ligand | 1 µM | 87
CC1=C(C#N)[C@@H](c2ccc3[nH]nc(C)c3c2)C(C#N)=C(c2ccc(Cl)cc2)N1 | cell-free assay | competition with immobilised ligand | 1 µM | 100
C[C@@H]1CCN(c2nccc(-c3cnn4ncccc34)n2)C1 | binding |  | 1 µM | 87
